# According to ChEMBL document CHEMBL1671838, “Discovery of MK-1220: A Macrocyclic Inhibitor of Hepatitis C Virus NS3/4A Protease with Improved Preclinical Plasma Exposure” (ACS Med Chem Lett, 2011):
# Assays:
# [1] = Drug level in Sprague-Dawley rat liver at 5 mg/kg, po after 4 hrs; format: ADME, organism-based; design: dose 5 mg/kg, route oral; settings: read-out: Drug uptake
# Summary of the method: (§1)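 Rat PK screen: 5 mg/kg given orally in PEG400, n = 2; plasma AUC calculated from a 4 h experiment, and liver concentration measured at 4 h after dosing.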
# [2] = Inhibition of HCV NS3/4A protease expressed Escherichia coli after 1 hr by time-resolved fluorescence assay; design: species or system Hepacivirus hominis
# Summary of the method: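 Binding assay against genotype 1b HCV NS3/4A protease, read by time-resolved fluorescence; potency expressed as Ki.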
# [3] = AUC in Sprague-Dawley rat plasma at 5 mg/kg, po after 4 hrs; format: ADME, organism-based; design: time < 4 hr, dose 5 mg/kg, route oral; summary of the method: as §1
# Hepatitis C virus [4] = assay: Antiviral activity against HCV1b con1 infected in human HuH7 cells assessed as inhibition of viral replication after 24 hrs in presence of 10% fetal bovine serum; format: functional, organism-based, Hepacivirus hominis; settings: Con1, Huh-7, 24 h
# Summary of the method: (§2)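 Cell-based HCV replicon assay giving IC50. Genotype 1b replicon run with 10% fetal bovine serum or with 50% normal human serum. Genotype 2a replicon run with 10% FBS.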
# Hepatitis C virus [5] = assay: Antiviral activity against HCV1b con1 infected in human HuH7 cells assessed as inhibition of viral replication after 24 hrs in presence of 50% normal human serum; format: functional, organism-based, Hepacivirus hominis; settings: Con1, Huh-7, 24 h; summary of the method: as §2
# [6] = Clearance in rhesus monkey at 1 mg/kg, iv; settings: in vivo
# [7] = Half life in rhesus monkey at 1 mg/kg, iv; settings: in vivo
# [8] = Selectivity ratio Ki for HCV NS3/4A protease to Ki for chymotrypsin
# [9] = Bioavailability in Beagle dog at 2 mg/kg, iv and 5 mg/kg, po; format: ADME, organism-based, Canis lupus familiaris; settings: in vivo
# Summary of the method: (§3)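 Bioavailability derived from IV dosing at 2 mg/kg in DMSO (rat n = 4, dog n = 2) and PO dosing at 5 mg/kg in 10% Tween (rat n = 3, dog n = 2).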
# Hepatitis C virus [10] = assay: Antiviral activity against HCV2a infected in human HuH7 cells assessed as inhibition of viral replication after 24 hrs in presence of 10% fetal bovine serum; format: functional, organism-based, Hepacivirus hominis; settings: genotype 2a, Huh-7, 24 h; summary of the method: as §2
# [11] = Cmax in rhesus monkey at 5 mg/kg, po; format: ADME, organism-based, Macaca mulatta; design: dose 5 mg/kg, route oral; settings: in vivo
# Summary of the method: (§4)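 Rhesus monkey oral PK: 5 mg/kg PO in 10% Tween, n = 2.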
# [12] = Half life in Beagle dog at 2 mg/kg, iv; format: ADME, organism-based, Canis lupus familiaris; design: dose 2 mg/kg, route intravenous; settings: in vivo
# Summary of the method: (§5)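 IV PK: 2 mg/kg dosed intravenously in DMSO to rat (n = 4) and dog (n = 2).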
# [13] = Drug level in Beagle dog liver at 5 mg/kg, po after 2 hrs; format: ADME, organism-based, Canis lupus familiaris; design: dose 5 mg/kg, route oral; settings: read-out: Drug uptake
# Summary of the method: (§6)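 Oral PK study: 5 mg/kg PO in 10% Tween. Rat n = 3, dog n = 2. Plasma exposure was measured in both species, and dog liver levels were measured at 2 h and 26 h after dosing.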
# [14] = AUC in Beagle dog at 5 mg/kg, po; format: ADME, organism-based, Canis lupus familiaris; design: dose 5 mg/kg, route oral; settings: plasma; summary of the method: as §6
# [15] = Clearance in Beagle dog at 2 mg/kg, iv; format: ADME, organism-based, Canis lupus familiaris; design: dose 2 mg/kg, route intravenous; settings: in vivo; summary of the method: as §5
# [16] = AUC in Sprague-Dawley rat at 5 mg/kg, po; format: ADME, organism-based; design: dose 5 mg/kg, route oral; settings: plasma; summary of the method: as §6
# [17] = Cmax in Sprague-Dawley rat at 5 mg/kg, po; format: ADME, organism-based; design: dose 5 mg/kg, route oral; settings: in vivo; summary of the method: as §6
# [18] = Bioavailability in Sprague-Dawley rat at 2 mg/kg, iv and 5 mg/kg, po; format: ADME, organism-based; settings: in vivo; summary of the method: as §3
# [19] = Clearance in Sprague-Dawley rat at 2 mg/kg, iv; format: ADME, organism-based; design: dose 2 mg/kg, route intravenous; settings: in vivo; summary of the method: as §5
# [20] = AUC in rhesus monkey at 5 mg/kg, po; format: ADME, organism-based, Macaca mulatta; design: dose 5 mg/kg, route oral; settings: plasma; summary of the method: as §4
# [21] = Selectivity ratio Ki for HCV NS3/4A protease to Ki for trypsin
# [22] = Bioavailability in rhesus monkey at 1 mg/kg, iv and 5 mg/kg, po; settings: in vivo
# [23] = Drug level in Beagle dog liver at 5 mg/kg, po after 26 hrs; format: ADME, organism-based, Canis lupus familiaris; design: dose 5 mg/kg, route oral; settings: read-out: Drug uptake
# Summary of the method: (§7)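 Single oral dose of 5 mg/kg in 10% Tween vehicle; n = 3 for rat and n = 2 for dog. Liver drug concentration was measured at 24 h in rat and at 26 h in dog.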
# [24] = Cmax in Beagle dog at 5 mg/kg, po; format: ADME, organism-based, Canis lupus familiaris; design: dose 5 mg/kg, route oral; settings: in vivo; summary of the method: as §6
# [25] = Half life in Sprague-Dawley rat at 2 mg/kg, iv; format: ADME, organism-based; design: dose 2 mg/kg, route intravenous; settings: in vivo; summary of the method: as §5
# [26] = Drug level in Sprague-Dawley rat liver at 5 mg/kg, po after 24 hrs; format: ADME, organism-based; design: dose 5 mg/kg, route oral; settings: read-out: Drug uptake; summary of the method: as §7
compound,measurement,setting,value
C=C[C@@H]1C[C@]1(NC(=O)[C@@H]1C[C@@H]2CN1C(=O)[C@H](C1CCCCC1)NC(=O)OCCC/C=C/c1ccc3ccnc(c3c1)O2)C(=O)NS(=O)(=O)C1CC1,concentration at 4 h,[1],46.9 µM
same,Ki,[2],0.063 nM
same,AUC at 4 h,[3],0.67 µM·h
same,IC50,Hepatitis C virus [4],2.5 nM
same,IC50,Hepatitis C virus [5],78 nM
C=C[C@@H]1C[C@]1(NC(=O)[C@@H]1C[C@@H]2CN1C(=O)[C@H](C1CCCCC1)NC(=O)OCC(C)(C)CCCc1cc3c(nccc3cc1OC)O2)C(=O)NS(=O)(=O)C1CC1,clearance,[6],8.3 mL/min/kg
same,half-life,[7],78 min
same,Ratio Ki,[8],> 50000
same,bioavailability,[9],41%
same,IC50,Hepatitis C virus [10],5 nM
same,Cmax,[11],300 nM
same,half-life,[12],150 min
same,concentration at 4 h,[1],23 µM
same,concentration at 2 h,[13],54 µM
same,AUC,[14],12.4 µM·h
same,Ki,[2],0.02 nM
same,AUC at 4 h,[3],11.8 µM·h
same,clearance,[15],3.6 mL/min/kg
same,AUC,[16],12.1 µM·h
same,Cmax,[17],4.4 µM
same,bioavailability,[18],37%
same,clearance,[19],3.4 mL/min/kg
same,IC50,Hepatitis C virus [4],4 nM
same,AUC,[20],1.2 µM·h
same,IC50,Hepatitis C virus [5],11 nM
same,Ratio Ki,[21],> 50000
same,bioavailability,[22],9%
same,concentration at 26 h,[23],10.3 µM
same,Cmax,[24],4 µM
same,half-life,[25],342 min
same,concentration at 24 h,[26],9.9 µM
C=C[C@@H]1C[C@]1(NC(=O)[C@@H]1C[C@@H]2CN1C(=O)[C@H](C(C)(C)C)NC(=O)OCCCCCc1cc(OC(F)(F)F)c3ccnc(c3c1)O2)C(=O)NS(=O)(=O)C1CC1,concentration at 4 h,[1],8.8 µM
same,Ki,[2],0.75 nM
same,AUC at 4 h,[3],1.6 µM·h
same,IC50,Hepatitis C virus [4],50 nM
same,IC50,Hepatitis C virus [5],4400 nM
C=C[C@@H]1C[C@]1(NC(=O)[C@@H]1C[C@@H]2CN1C(=O)[C@H](C1CCCCC1)NC(=O)OCCCCCc1ccc3ccnc(c3c1)O2)C(=O)NS(=O)(=O)C1CC1,concentration at 4 h,[1],29.8 µM
same,Ki,[2],0.15 nM
same,AUC at 4 h,[3],3.1 µM·h
same,IC50,Hepatitis C virus [4],4.5 nM
same,IC50,Hepatitis C virus [5],181 nM
C=C[C@@H]1C[C@]1(NC(=O)[C@@H]1C[C@@H]2CN1C(=O)[C@H](C1CCCC1)NC(=O)OCCC/C=C/c1ccc3ccnc(c3c1)O2)C(=O)NS(=O)(=O)C1CC1,concentration at 4 h,[1],9.2 µM
same,Ki,[2],0.1 nM
same,AUC at 4 h,[3],4.2 µM·h
same,IC50,Hepatitis C virus [4],2 nM
same,IC50,Hepatitis C virus [5],40 nM
C=C[C@@H]1C[C@]1(NC(=O)[C@@H]1C[C@@H]2CN1C(=O)[C@H](C1CCCC1)NC(=O)OCCCCCc1cc3c(nccc3cc1OC)O2)C(=O)NS(=O)(=O)C1CC1,concentration at 4 h,[1],8 µM
same,Ki,[2],0.03 nM
same,AUC at 4 h,[3],18.1 µM·h
same,IC50,Hepatitis C virus [4],2 nM
same,IC50,Hepatitis C virus [5],80 nM
